Activity calls are given as the source filed them. The calls are words filed in the database; no cut-off is given here.
Key:
[1] = target: TGF-beta receptor type-2 (Homo sapiens) (UniProt P37173); test: Inhibition of TGF-beta1 induced TGF-beta type 2 receptor dimerization in human HeLa cells assessed as receptor dimers by bleaching-step counting assay (reference value: 39.9 +/- 2.5%); type: cell-based; parameters: scale not given: the % may be the effect or the level left
HeLa [2] = test: Antagonist activity at human TGF-beta receptor in HeLa cells assessed as suppression of nuclear translocation of Smad3 at 100 uM after 1 hr by immunofluorescence imaging; type: functional, cell-based
How it was run: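 HeLa cells were grown 24 h, then serum-starved 24 h and treated 1 h with 0.1% DMSO or 100 μM compound, ± TGF-β1. Cells were fixed in 4% paraformaldehyde, permeabilized with 0.1% Triton X-100 and blocked with 1% BSA/PBST. Staining used anti-Smad3 (1:200, overnight) and Alexa 488 secondary (1:500), imaged by confocal microscopy.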

HeLa [3] = test: Antagonist activity at human TGF-beta receptor in HeLa cells assessed as reduction in TGF-beta1-induced Smad3 phosphorylation at 100 uM after 1 hr by Western blot analysis; type: functional, cell-based
How it was run: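 Starved HeLa cells given 0.1% DMSO vehicle or 100 μM compound for 1 h, with or without TGF-β1. Lysates in Laemmli buffer were denatured 10 min at 95°C and run on 7.5% SDS gels, then transferred to PVDF. Blots were probed with p-Smad3 and Smad3 antibodies (1:1000) and detected by ECL.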

HeLa [4] = test: Antagonist activity at human TGF-beta receptor in HeLa cells assessed as reduction in TGF-beta1-induced p21 expression at 100 uM after 24 hrs by Western blot analysis; type: functional, cell-based
How it was run: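 Starved HeLa cells exposed to vehicle (0.1% DMSO) or 100 μM compound for 24 h, with or without TGF-β1. Lysates were denatured at 95°C and separated on 7.5% SDS gels. PVDF blots were probed with anti-p21 (1:1000) and read by enhanced chemiluminescence.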

[5] = target: TGF-beta receptor type-2 (Homo sapiens) (UniProt P37173); test: Inhibition of TGF-beta1 induced TGF-beta type 2 receptor dimerization in human HeLa cells at 100 uM after 1 hr by single-molecule fluorescence microscopy; type: cell-based
How it was run: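 HeLa cells were transfected for 4 h with TβRII-GFP plasmid (0.2 μg/mL) to give low expression. They were given 0.1% DMSO or 100 μM compound for 1 h, then 15 min with 10 ng/mL TGF-β1 where stimulated. Live-cell TIRF imaging used 488-nm excitation at 10 Hz for 200 frames. Spot intensities were fitted with Gaussians to give monomer/dimer fractions; purified GFP served as monomer reference.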

[6] = target: TGF-beta receptor type-2 (Homo sapiens) (UniProt P37173); test: Displacement of biotinylated TGF-beta1 from human TGF-beta type 2 receptor at 100 uM after 1 hr by avidin-FITC-based flow cytometry
How it was run: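 HeLa cells were incubated 1 h with 0.1% DMSO or 100 μM compound in the presence of biotinylated TGF-β1. Bound ligand was detected with avidin-FITC and fluorescence intensity read by flow cytometry.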

HeLa [7] = test: Antimigratory activity against human HeLa cells assessed as inhibition of TGF-beta1-induced cell migration at 100 uM after 24 hrs by scratch motility assay; type: functional, cell-based
How it was run: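 Confluent HeLa monolayers (1 × 10^6 cells/well), starved 24 h, were scratched with a pipette tip and washed. They then received 0.1% DMSO or 100 μM compound ± TGF-β1 for 24 h. Cells in five random fields of the scratch were counted and averaged per field.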

HeLa [8] = test: Antimigratory activity against human HeLa cells assessed as inhibition of TGF-beta1-induced cell invasion across collagen matrix at 100 uM after 24 hr by collagen-based cell Invasion assay
HeLa [9] = test: Cytotoxicity against human HeLa cells at 1 to 200 uM after 24 hrs by MTS proliferation assay; type: cell-based
How it was run: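 HeLa cells were seeded at 1 × 10^4 per well in complete medium for 24 h. They were then exposed to vehicle (0.1% DMSO) or 0–200 μM compound for 24 h. Proliferation was read with a CellTiter 96 Aqueous non-radioactive (MTS-type) assay.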

TGF-beta receptor type-2 (Homo sapiens), sequence (P37173 whole entry): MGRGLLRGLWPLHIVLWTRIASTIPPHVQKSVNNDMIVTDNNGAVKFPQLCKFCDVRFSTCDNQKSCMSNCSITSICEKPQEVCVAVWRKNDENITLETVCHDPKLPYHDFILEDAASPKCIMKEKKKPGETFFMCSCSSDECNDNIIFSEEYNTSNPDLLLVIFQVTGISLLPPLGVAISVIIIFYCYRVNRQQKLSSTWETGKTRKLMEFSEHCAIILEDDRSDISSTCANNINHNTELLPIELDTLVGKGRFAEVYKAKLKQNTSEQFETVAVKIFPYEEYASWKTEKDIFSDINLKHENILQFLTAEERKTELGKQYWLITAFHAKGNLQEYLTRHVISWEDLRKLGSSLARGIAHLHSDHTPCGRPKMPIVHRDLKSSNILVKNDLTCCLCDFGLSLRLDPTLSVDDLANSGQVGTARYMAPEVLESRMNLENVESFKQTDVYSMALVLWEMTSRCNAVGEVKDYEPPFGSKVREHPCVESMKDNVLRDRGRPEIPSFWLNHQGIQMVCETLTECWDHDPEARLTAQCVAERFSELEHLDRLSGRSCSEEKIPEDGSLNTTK

Structure (SMILES): COc1ccc([C@@H]2CC(=O)c3c(O)cc(O)cc3O2)cc1O [HESPERETIN]
- Activity [1]: 19.5%
- inhibition (HeLa [2]): Active
- inhibition (HeLa [3]): Active
- inhibition (HeLa [4]): Active
- inhibition [5]: 19.9%
- Activity [6]: Active
- inhibition (HeLa [7]): Active
- inhibition (HeLa [8]): Active
- Activity (HeLa [9]): Non-toxic
